Results from ChEMBL document CHEMBL1123619, “Isothiourea derivatives of 6-phenyl-2,3,5,6-tetrahydroimidazo[2,1-b]thiazole with broad-spectrum anthelmintic activity” (J Med Chem, 1987).

Key:
[1] = test system: Ovis aries; assay: Toxic activity expressed as the percentage against liver fluke in the sheep at 300 mg/kg peroral administration of dose; no toxic symptoms observed; type: ADME, organism-based; parameters: dose 300 mg/kg, route oral; conditions: in vivo, po
[2] = test system: Ovis aries; assay: Antihelmethic activity expressed as the percentage of worms eliminated in the feces in sheep large bowel at peroral dose of 15 mg/kg against Trichuris ovis.; type: functional; conditions: route oral
Summary of the method: (§1)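 Sheep given a single dose, oral or subcutaneous. Total daily feces collected for 4 days after treatment and examined for expelled worms. Necropsy at day 7 after dosing; lungs, liver and gastrointestinal tract removed and remaining worms identified. Activity calculated by comparing worms passed in feces with those remaining at autopsy. Single animals per test unless otherwise indicated.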

[3] = test system: Mus musculus; assay: Nematocidal activity against Nematospiroides dubius induced necropsy in mouse, after oral administration of 12.5 mg/kg of the compound; type: functional
Summary of the method: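 Female LACA mice (7 weeks) infected orally with 100 N. dubius L3 larvae; single oral dose as solution in PEG 400 on infection day 10, four mice per group; necropsied 4 days later; percent activity by comparing treated and untreated worm burdens.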

[4] = test system: Ovis aries; assay: Antihelmethic activity expressed as the percentage of worms eliminated in the feces in sheep small intestine at peroral dose of 15 mg/kg against Nematodirus species; type: functional; conditions: route oral; summary of the method: as §1
[5] = test system: Ovis aries; assay: Antihelmethic activity expressed as the percentage of worms eliminated in the feces in sheep small intestine at subcuteneous dose of 30 mg/kg against Bunostomum trigonocephalum.; type: functional; summary of the method: as §1
[6] = test system: Ovis aries; assay: Antihelmethic activity expressed as the percentage of worms eliminated in the feces in sheep large bowl at peroral dose of 15 mg/kg against chabertia ovina.; type: functional; conditions: route oral; summary of the method: as §1
[7] = test system: Mus musculus; assay: Nematocidal activity against Nematospiroides dubius induced necropsy in mouse, after oral administration of 100 mg/kg; type: functional
Summary of the method: (§2)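 Seven-week-old female LACA mice infected orally with 100 N. dubius L3 larvae; single gavage dose given at day 10 of infection, groups of four mice; necropsy 4 days later; percent activity from worm burdens of treated versus untreated groups.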

[8] = test system: Ovis aries; assay: Antihelmethic activity expressed as the percentage of worms eliminated in the feces in sheep large bowel at peroral dose of 30 mg/kg against Oesophagostomum columbianum.; type: functional; conditions: route oral; summary of the method: as §1
[9] = test system: Ovis aries; assay: Antihelmethic activity expressed as the percentage of worms eliminated in the feces in sheep small intestine at peroral dose of 15 mg/kg against Cooperia curticei; type: functional; conditions: route oral; summary of the method: as §1
[10] = test system: Ovis aries; assay: Antihelmethic activity expressed as the percentage of worms eliminated in the feces in sheep large bowel at peroral dose of 30 mg/kg against Trichuris ovis.; type: functional; conditions: route oral; summary of the method: as §1
[11] = test system: Mus musculus; assay: Nematocidal against Nematospiroides dubius in mouse was determined at 50 mg/kg peroral dose of compound; type: functional; conditions: route oral; summary of the method: as §2
[12] = test system: Ovis aries; assay: Antihelmethic activity expressed as the percentage of worms eliminated in the feces in sheep small intestine at peroral dose of 30 mg/kg against Nematodirus species; type: functional; conditions: route oral; summary of the method: as §1
[13] = test system: Ovis aries; assay: Antihelmethic activity expressed as the percentage of worms eliminated in the feces in sheep small intestine at subcuteneous dose of 30 mg/kg against Nematodirus species; type: functional; summary of the method: as §1
[14] = test system: Ovis aries; assay: Antihelmethic activity expressed as the percentage of worms eliminated in the feces in sheep large bowel at peroral dose of 15 mg/kg against Lungworm Dictyocaulus filaria.; type: functional; conditions: route oral; summary of the method: as §1
[15] = test system: Ovis aries; assay: Toxic activity expressed as the percentage against liver fluke in the sheep at 15 mg/kg peroral administration of dose; type: ADME, organism-based; parameters: dose 15 mg/kg, route oral; conditions: in vivo, po
Summary of the method: (§3)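 Fasciola hepatica in sheep, controlled test; animals necropsied only when fecal egg count fell; postmortem fluke burdens compared with untreated control sheep (10 controls).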

[16] = test system: Fasciola hepatica; assay: Anthelmintic activity against adult liver fluke (Fasciola hepatica) in sheep following 30 mg/kg p.o.; type: functional; conditions: route oral
Summary of the method: (§4)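 Sheep dosed with a single oral dose. Fecal fluke egg output monitored after treatment. Animals necropsied only if the fecal egg count fell. Postmortem Fasciola hepatica burdens compared with untreated control sheep (mean of 10 controls). Single animals per test unless otherwise indicated, with group size given in parentheses. I denotes no effect on fecal fluke egg output.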

[17] = test system: Ovis aries; assay: Toxic activity expressed as the percentage against liver fluke in the sheep at 30 mg/kg peroral administration of dose; type: ADME, organism-based; parameters: dose 30 mg/kg, route oral; conditions: in vivo, po; summary of the method: as §3
[18] = test system: Mus musculus; assay: Nematocidal activity against Nematospiroides dubius induced necropsy in mouse, after oral administration of 50 mg/kg of the compound; type: functional; summary of the method: as §2
[19] = test system: Ovis aries; assay: Antihelmethic activity expressed as the percentage of worms eliminated in the feces in sheep […] at subcuteneous dose of 30 mg/kg against Lungworm Dictyocaulus filaria.; type: functional; summary of the method: as §1
[20] = test system: Ovis aries; assay: Antihelmethic activity expressed as the percentage of worms eliminated in the feces in sheep large bowel at peroral dose of 15 mg/kg against Oesophagostomum columbianum.; type: functional; conditions: route oral; summary of the method: as §1
[21] = test system: Canis familiaris; assay: Antihelmethic activity expressed as the percentage of worms eliminated in the feces in dog toxascaris at peroral dose of 30 mg/kg; worms voided and toxascaris egg count reduced to zero for the duration of the test; type: functional, organism-based; parameters: dose 30 mg/kg; conditions: Canis lupus familiaris
[22] = test system: Ovis aries; assay: Antihelmethic activity expressed as the percentage of worms eliminated in the feces in sheep small intestine at peroral dose of 30 mg/kg against Trichostrongylus axei; type: functional; conditions: route oral; summary of the method: as §1
[23] = test system: Ovis aries; assay: Antihelmethic activity expressed as the percentage of worms eliminated in the feces in sheep small intestine at subcuteneous dose of 30 mg/kg against Strongyloides papillosus; type: functional; summary of the method: as §1
[24] = test system: Ovis aries; assay: Antihelmethic activity expressed as the percentage of worms eliminated in the feces in sheep small intestine at subcuteneous dose of 30 mg/kg against Trichostrongylus axei; type: functional; summary of the method: as §1
[25] = test system: Ovis aries; assay: Antihelmethic activity expressed as the percentage of worms eliminated in the feces in sheep large bowel at peroral dose of 30 mg/kg against chabertia ovina.; type: functional; conditions: route oral; summary of the method: as §1
[26] = test system: Felis catus; assay: Antihelmethic activity expressed as the percentage of worms eliminated in the feces in cat tapeworm at peroral dose of 30 mg/kg; worms expelled and no futher segments appeared in the feces for the duration of the test; type: functional, organism-based; parameters: dose 30 mg/kg
[27] = test system: Ovis aries; assay: Antihelmethic activity expressed as the percentage of worms eliminated in the feces in sheep […] at peroral dose of 15 mg/kg against Liver fluke Fasciola hepatica.; type: functional; conditions: route oral
[28] = test system: Ovis aries; assay: Anthelmintic activity against adult liver fluke (Fasciola hepatica) in sheep, after peroral administration of 15 mg/kg was determined; type: functional; conditions: route oral; summary of the method: as §4
[29] = test system: Ovis aries; assay: Antihelmethic activity expressed as the percentage of worms eliminated in the feces in sheep abomasum at peroral dose of 30 mg/kg against Haemonchus contortus; type: functional; conditions: route oral; summary of the method: as §1
[30] = test system: Mus musculus; assay: Nematocidal against Nematospiroides dubius in mouse was determined at 100 mg/kg peroral dose of compound; type: functional; conditions: route oral; summary of the method: as §2
[31] = test system: Ovis aries; assay: Antihelmethic activity expressed as the percentage of worms eliminated in the feces in sheep small intestine at peroral dose of 30 mg/kg against Cooperia curticei; type: functional; conditions: route oral; summary of the method: as §1
[32] = test system: Heligmosomoides polygyrus; assay: Nematocidal activity against Nematospiroides dubius induced necropsy in mouse, oral administration 200 mg/kg; type: functional; summary of the method: as §2
[33] = test system: Mus musculus; assay: Nematocidal against Nematospiroides dubius in mouse was determined at 25 mg/kg peroral dose of compound; type: functional; conditions: route oral; summary of the method: as §2
[34] = test system: Ovis aries; assay: Antihelmethic activity expressed as the percentage of worms eliminated in the feces in sheep large bowel at subcuteneous dose of 30 mg/kg against chabertia ovina.; type: functional; summary of the method: as §1
[35] = organism: Ovis aries; assay: Antihelmethic activity expressed as the percentage of worms eliminated in the feces in sheep species.; type: functional
Summary of the method: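 Sheep; total daily faeces collected for 4 days after treatment and searched for expelled worms; necropsy 7 days post-dose with lungs, liver and GI tract examined and worms identified; activity from worms passed in faeces versus worms remaining in host at autopsy.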

[36] = test system: Ovis aries; assay: Antihelmethic activity expressed as the percentage of worms eliminated in the feces in sheep large bowel at peroral dose of 30 mg/kg against Lungworm Dictyocaulus filaria.; type: functional; conditions: route oral; summary of the method: as §1
[37] = test system: Mus musculus; assay: Nematocidal activity against Nematospiroides dubius induced necropsy in mouse, after oral administration of 100 mg/kg of the compound; type: functional; summary of the method: as §2

In the case of CS/C(=N\c1cccc(C2CN3CCSC3=N2)c1)Nc1ccc(C#N)cc1 (stereo not drawn), the Activity [1] is reported as “no toxic symptoms”, the Activity [2] is reported as 100% and the Activity [3] is reported as 28%. For the same compound, the Activity [4] was 100%, the Activity [5] was 100% and the Activity [6] was 99%. The Reduction [7] was 99%, the Activity [8] was 93% and the Activity [9] was 99%. The Activity [10] was 100%, the Activity [11] was 99 and the Activity [12] was 73%. For the same compound, the Activity [13] was 100%, the Activity [14] was 100% and the Activity [15] was 83%. The Activity [16] was 97%, the Activity [17] was 97% and the Activity [18] was 99%. For the same compound, the Reduction [18] was 74%, the Activity [19] was 100% and the Activity [20] was 100%. For the same compound, the Activity [21] was “no toxic symptoms”, the Activity [22] was 100% and the Activity [23] was 100%. The Activity [24] was 100%, the Activity [25] was 100% and the Activity [26] was “no toxic symptoms”. It also gave an Activity [27] of 100%, an Activity [28] of 83% and an Activity [29] of 100%. It also gave an Activity [30] of 100, an Activity [31] of 100% and a Reduction [32] of 100%. It also gave an Activity [33] of 68, an Activity [34] of 96% and an Activity [35] of 95%. For the same compound, the Activity [36] was 100% and the Activity [37] was 100%.
